Test results taken from ChEMBL document CHEMBL1914307, “Small molecular CD4 mimics as HIV entry inhibitors” (Bioorg Med Chem, 2011).

How the values were obtained:
[1] = Cytotoxicity against mock-infected human PM1 cells expressing CCR5 by WST-8 assay; format: cell-based
In short: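 Viability of mock-infected PM1/CCR5 cells determined by WST-8; CC50 = concentration reducing viability by half; mean of at least three independent experiments.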

[2] = tested on: Human immunodeficiency virus 1; assay: Antiviral activity against R5 tropic HIV1 YTA infected in human TZM-bl cells assessed as beta-galactosidase activity preincubated for 15 mins before infection measured after 2 days by single-round assay using luminometry; format: functional, organism-based; settings: Human immunodeficiency virus 1, YTA
In short: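 Single-round infection of TZM-bl cells with R5 YTA virus; beta-galactosidase read as relative light units; IC50 = concentration giving 50% reduction vs virus control wells; mean of at least three independent experiments.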

[3] = tested on: Human immunodeficiency virus 1; assay: Antiviral activity against HIV1 infected in human PM1 cells expressing CCR5 assessed as inhibition of virus-induced cytopathogenicity by multi-round assay; format: functional, organism-based; settings: Human immunodeficiency virus 1, PM1
In short: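 HIV-1-induced cytopathogenicity measured in PM1/CCR5 cells over multiple rounds of infection; IC50 from inhibition of cytopathic effect; mean of at least three independent experiments.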

[4] = Ratio of compound CC50 to NBD-556 CC50 for mock-infected human PM1 cells expressing CCR5 by WST-8 assay; format: ADME, cell-based
[5] = Selectivity index, ratio of CC50 for mock-infected human PM1 cells expressing CCR5 to IC50 for R5 tropic HIV1 YTA infected in human TZM-bl cells; format: functional
In short: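 SI calculated as CC50 (WST-8 viability, mock-infected PM1/CCR5 cells) divided by IC50 (beta-galactosidase reduction after single-round YTA infection of TZM-bl cells).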

PM1 = assay: Induction of gp120 conformational change in R5 tropic Human immunodeficiency virus 1 subtype B isolate JR-FL infected in human PM1 cells assessed as binding of anti-HIV1 mAb 4C11 measuring mean fluorescence intensity at 100 uM preincubated for 15 mins by FACS analysis using antibody staining (reference value: 14.94 fluorescence intensity); format: cell-based
In short: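 Env-expressing PM1 cells were pretreated with the CD4 mimic, then stained with the CD4-induced anti-envelope mAb 4C11 at 4 °C for 15 min. Cells were washed in PBS and detected with FITC-conjugated goat anti-human IgG. The read-out was flow cytometry on gated PM1 cells, giving the mean fluorescence intensity of 4C11. Anti-human CD19 served as the control antibody. Data are representative of at least two independent experiments.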

SMILES | CC50 [1] | IC50 [2] | IC50 [3] | selectivity ratio [4] | Ratio CC50/IC50 [5] | Flu intensity (PM1)
O=C(Nc1ccc(Cl)cc1)C(=O)Nc1ccc(Cl)cc1 | > 500 µM | > 100 µM |  |  |  | 
O=C(Nc1ccc(Cl)cc1)C(=O)NC1CC2(CCCCC2)NC2(CCCCC2)C1 (configuration not stated) | 120 µM | 0.68 µM | 0.56 µM | 4 | 176 | 22.2
NC(=O)N1CCC(NC(=O)C(=O)Nc2ccc(Cl)cc2)CC1 | 310 µM | 8.3 µM |  |  | 37 | 16
NC(=S)N1CCC(NC(=O)C(=O)Nc2ccc(Cl)cc2)CC1 | 42 µM | 5.5 µM |  |  | 7.6 | 20.2
CC1(C)CC(NC(=O)C(=O)Nc2ccc(Cl)cc2)CC(C)(C)N1 | 35 µM | 0.61 µM | 0.9 µM |  | 57 | 23.1
Cc1ccc(NC(=O)C(=O)NC2CC(C)(C)NC(C)(C)C2)cc1 | 260 µM | 8.4 µM |  |  | 31 | 
O=C(Nc1ccc(Cl)cc1)C(=O)NC1CCN(C(=O)c2ccccc2)CC1 |  | 5.1 µM |  |  |  | 17.8
N=C(N)N1CCC(NC(=O)C(=O)Nc2ccc(Cl)cc2)CC1.O=C(O)C(F)(F)F | 72 µM | 6.1 µM |  |  | 12 | 20.9
O=C(Nc1ccc(F)cc1)C(=O)Nc1ccc(Cl)cc1 | > 500 µM | 3.1 µM |  |  | >160 | 15.2
O=C(Nc1ccc(Cl)cc1)C(=O)NC1CCN(C(=O)Nc2ccccc2)CC1 | 6.2 µM | 11 µM |  |  | 0.56 | 
O=C(NCCc1ccccn1)C(=O)Nc1ccc(Cl)cc1 | 480 µM | 19.8 µM |  |  | 24 | 15.4
O=C(Nc1ccc(Cl)cc1)C(=O)Nc1ccc(Br)cc1 | > 500 µM | > 100 µM |  |  |  | 
O=C(Nc1ccc(Cl)cc1)C(=O)NC1CCNCC1 | 51 µM | 7 µM |  |  | 7.3 | 20.5
